From ChEMBL document CHEMBL3351316, “Scaffold hopping approach on the route to selective tankyrase inhibitors” (Eur J Med Chem, 2014)
Calls of active or inactive are those of the source. The rule behind the calls is not given here.

Tests used:
[1] = molecular target: Protein mono-ADP-ribosyltransferase PARP6 (Homo sapiens) (UniProt Q2NL67); experiment: Inhibition of human recombinant PARP6 at 10 uM incubated for 1 hr using NAD+, biotinylated NAD+ and activated DNA by luminescence based assay
Method in brief: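 Recombinant PARP enzyme reactions were run in duplicate for 1 h at rt on histone-coated plates in Tris·HCl pH 8.0 buffer with NAD+, biotinylated NAD+ and activated DNA. Detection used streptavidin-HRP for 30 min at rt, then a chemiluminescent developer. % inhibition = 100 − % activity, scaled between the no-compound (100%) and no-enzyme (0%) signals.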

[2] = molecular target: T1, Tankyrase 1/2 (Homo sapiens, UniProt Q9H2K2+O95271); experiment: Inhibition of tankyrase in human DLD1 cells assessed as reduction in Wnt activity after 24 hrs by TCF-luciferase reporter gene assay; type: cell-based; conditions: dld-1
T1 sequence (Q9H2K2 whole entry): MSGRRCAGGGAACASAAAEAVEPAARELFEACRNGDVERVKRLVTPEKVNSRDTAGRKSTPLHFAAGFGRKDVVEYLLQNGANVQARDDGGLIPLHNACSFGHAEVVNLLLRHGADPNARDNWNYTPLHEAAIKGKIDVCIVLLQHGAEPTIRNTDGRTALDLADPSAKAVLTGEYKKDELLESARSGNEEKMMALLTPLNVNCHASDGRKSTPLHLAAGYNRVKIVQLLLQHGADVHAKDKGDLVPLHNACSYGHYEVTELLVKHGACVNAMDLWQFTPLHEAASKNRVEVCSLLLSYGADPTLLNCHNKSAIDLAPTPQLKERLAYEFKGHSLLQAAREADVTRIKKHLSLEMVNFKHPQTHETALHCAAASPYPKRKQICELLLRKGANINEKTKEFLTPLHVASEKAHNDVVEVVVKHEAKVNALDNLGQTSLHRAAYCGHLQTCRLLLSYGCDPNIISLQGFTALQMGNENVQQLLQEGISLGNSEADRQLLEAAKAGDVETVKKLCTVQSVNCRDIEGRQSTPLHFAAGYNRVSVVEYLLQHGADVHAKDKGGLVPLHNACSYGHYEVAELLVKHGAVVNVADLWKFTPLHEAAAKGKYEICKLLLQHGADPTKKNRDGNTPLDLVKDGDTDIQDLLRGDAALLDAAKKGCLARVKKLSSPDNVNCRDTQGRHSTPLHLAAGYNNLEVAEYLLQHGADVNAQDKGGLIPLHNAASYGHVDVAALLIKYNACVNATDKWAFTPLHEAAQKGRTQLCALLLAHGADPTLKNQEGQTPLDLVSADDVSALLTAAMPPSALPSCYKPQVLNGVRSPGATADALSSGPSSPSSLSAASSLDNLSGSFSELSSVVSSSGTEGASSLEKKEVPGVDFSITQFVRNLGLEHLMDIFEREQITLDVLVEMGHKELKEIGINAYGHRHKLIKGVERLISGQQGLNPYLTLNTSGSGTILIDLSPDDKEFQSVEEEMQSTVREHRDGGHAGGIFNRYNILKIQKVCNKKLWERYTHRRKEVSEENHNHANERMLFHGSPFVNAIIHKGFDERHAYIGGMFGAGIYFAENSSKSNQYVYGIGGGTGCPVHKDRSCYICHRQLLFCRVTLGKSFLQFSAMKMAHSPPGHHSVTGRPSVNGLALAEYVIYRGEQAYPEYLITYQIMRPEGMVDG
T1 sequence (O95271 whole entry): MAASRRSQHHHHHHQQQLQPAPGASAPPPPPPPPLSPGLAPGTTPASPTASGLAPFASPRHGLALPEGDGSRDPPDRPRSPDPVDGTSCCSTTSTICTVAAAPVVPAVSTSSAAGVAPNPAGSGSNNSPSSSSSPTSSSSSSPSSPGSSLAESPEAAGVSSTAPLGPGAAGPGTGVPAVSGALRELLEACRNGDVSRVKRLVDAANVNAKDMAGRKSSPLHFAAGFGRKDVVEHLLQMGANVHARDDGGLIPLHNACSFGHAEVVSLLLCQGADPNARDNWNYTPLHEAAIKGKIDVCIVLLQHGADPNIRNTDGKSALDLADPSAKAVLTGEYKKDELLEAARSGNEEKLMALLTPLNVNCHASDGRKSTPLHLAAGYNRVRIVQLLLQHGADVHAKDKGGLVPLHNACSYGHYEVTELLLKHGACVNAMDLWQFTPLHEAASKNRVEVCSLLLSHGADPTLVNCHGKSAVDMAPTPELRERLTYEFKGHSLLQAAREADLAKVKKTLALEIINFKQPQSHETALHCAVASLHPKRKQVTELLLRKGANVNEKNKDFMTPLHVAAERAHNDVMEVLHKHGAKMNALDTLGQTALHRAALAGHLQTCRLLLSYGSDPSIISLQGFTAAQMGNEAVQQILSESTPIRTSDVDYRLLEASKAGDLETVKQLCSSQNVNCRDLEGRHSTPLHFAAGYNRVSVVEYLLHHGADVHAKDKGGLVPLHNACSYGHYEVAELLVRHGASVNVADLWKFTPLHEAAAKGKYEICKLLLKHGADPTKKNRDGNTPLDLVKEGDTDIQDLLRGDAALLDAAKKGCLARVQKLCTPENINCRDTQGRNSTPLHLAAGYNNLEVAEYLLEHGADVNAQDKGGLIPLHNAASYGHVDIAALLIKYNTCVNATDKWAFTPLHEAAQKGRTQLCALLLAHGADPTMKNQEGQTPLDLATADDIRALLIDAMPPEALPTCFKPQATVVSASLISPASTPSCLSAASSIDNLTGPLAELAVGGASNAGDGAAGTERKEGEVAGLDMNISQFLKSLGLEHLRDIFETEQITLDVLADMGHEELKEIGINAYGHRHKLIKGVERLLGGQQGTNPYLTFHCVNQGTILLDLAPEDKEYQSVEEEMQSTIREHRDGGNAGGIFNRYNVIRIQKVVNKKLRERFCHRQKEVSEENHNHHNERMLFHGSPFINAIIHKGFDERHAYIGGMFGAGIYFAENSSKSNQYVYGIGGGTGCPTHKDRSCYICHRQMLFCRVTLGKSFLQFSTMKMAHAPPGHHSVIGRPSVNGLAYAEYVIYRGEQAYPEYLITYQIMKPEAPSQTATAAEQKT

[3] = system: DLD-1; experiment: Growth inhibition of human DLD1 cells at 1 uM to 10 uM; type: functional, cell-based
Method in brief: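 DLD-1 colorectal cancer cells seeded at 5 × 10^3 in a colony growth assay. Cells were dosed daily with 1, 5 or 10 μM compound in DMSO, with DMSO alone as the negative control. After 10 days cells were fixed in 10% methanol/acetic acid, stained with 1% crystal violet and quantified by image analysis. Mean ± SEM of at least three independent experiments.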

[4] = molecular target: T2, Poly [ADP-ribose] polymerase tankyrase-1 (Homo sapiens, UniProt O95271); experiment: Inhibition of GST-tagged human recombinant TNKS1 incubated for 1 hr using NAD+, biotinylated NAD+ and activated DNA by luminescence based assay
T2 sequence (O95271 whole entry): T1 sequence (O95271 whole entry)

Chain of Protein mono-ADP-ribosyltransferase PARP6 (Homo sapiens) (Q2NL67 whole entry): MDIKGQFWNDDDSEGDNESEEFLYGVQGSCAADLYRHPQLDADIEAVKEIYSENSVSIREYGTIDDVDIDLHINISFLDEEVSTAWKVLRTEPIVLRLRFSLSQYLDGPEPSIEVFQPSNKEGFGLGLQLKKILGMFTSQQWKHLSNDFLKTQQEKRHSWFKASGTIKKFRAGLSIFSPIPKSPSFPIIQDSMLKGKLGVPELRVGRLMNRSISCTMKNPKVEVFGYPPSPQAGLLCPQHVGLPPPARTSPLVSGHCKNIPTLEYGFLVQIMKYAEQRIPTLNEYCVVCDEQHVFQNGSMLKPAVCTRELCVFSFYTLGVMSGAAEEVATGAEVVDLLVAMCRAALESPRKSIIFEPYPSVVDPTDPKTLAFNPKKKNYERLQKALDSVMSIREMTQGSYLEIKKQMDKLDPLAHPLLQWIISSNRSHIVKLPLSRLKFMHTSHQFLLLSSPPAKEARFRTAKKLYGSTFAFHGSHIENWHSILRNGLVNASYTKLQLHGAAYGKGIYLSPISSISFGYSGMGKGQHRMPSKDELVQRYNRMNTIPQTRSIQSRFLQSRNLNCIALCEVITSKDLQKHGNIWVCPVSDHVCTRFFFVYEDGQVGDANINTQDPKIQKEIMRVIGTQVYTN

CC(C)(C)c1ccc(-c2nc3c(sc4ccccc43)c(=O)[nH]2)cc1
inhibition [1]: 6% | IC50 [2]: 832 nM | growth inhibition (GI) [3]: Active | IC50 [4]: 21.3 nM
